SENP7 block: blocks the human protease SENP7; Q9BQF6; recombinant SENP7, Z-RLRGG-aminoluciferin luminescence, 40 min; inhibition, % at 5 µM; hit rate 1.5% among 330,000; AID 434973;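 active = inhibition above about 50% at the single test dose, limit read from the data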;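 also: plate controls were DMSO with enzyme for no effect and no enzyme buffer wells for full effect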
Target sequence (Q9BQF6 706-1050 limits assumed): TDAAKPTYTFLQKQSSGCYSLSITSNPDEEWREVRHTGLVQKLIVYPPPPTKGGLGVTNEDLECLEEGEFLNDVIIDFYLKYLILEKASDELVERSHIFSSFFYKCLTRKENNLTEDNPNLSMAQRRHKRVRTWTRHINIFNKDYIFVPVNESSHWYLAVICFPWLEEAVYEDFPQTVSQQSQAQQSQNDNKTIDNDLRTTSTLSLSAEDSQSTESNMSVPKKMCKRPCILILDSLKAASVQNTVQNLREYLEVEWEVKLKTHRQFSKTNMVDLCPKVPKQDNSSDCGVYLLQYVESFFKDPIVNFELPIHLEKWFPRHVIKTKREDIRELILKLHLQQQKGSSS
SENP8 block-1: inhibitors of human SENP8 protease; purified SENP8, Z-RLRGG-aminoluciferin cleavage, luminescence; inhibition, % at 10 µM; hit rate 1.2% among 330,000; AID 2540; in the data active = inhibition above about 50%
SENP6 block: SENP6 protease inhibition | Q9GZR1 | Recombinant SENP6 catalytic domain, aminoluciferin luminescence | inhibition, % at 10 µM | hit rate 1.8% among 330,000 | AID 2599;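 active = inhibition above about 50% at the single tested dose, limit read from the data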;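 also: plate controls were DMSO wells with enzyme for no effect and DMSO wells lacking enzyme for full effect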
SENP1 inh: SENP1 (human) catalytic domain inhibition; recombinant SENP1 catalytic domain, CyPet-SUMO1-YPet FRET cleavage; inhibition, % at 10 µM; hit rate 0.21% among 360,000;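 active = inhibition at least 30% at 10 µM, raw YFP signal under a set limit, fluorescence ratio 0.5 to 1.5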;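 also: 0% = enzyme with DMSO and 100% = no enzyme wells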
Target sequence (Q9P0U3 419-644 limits assumed): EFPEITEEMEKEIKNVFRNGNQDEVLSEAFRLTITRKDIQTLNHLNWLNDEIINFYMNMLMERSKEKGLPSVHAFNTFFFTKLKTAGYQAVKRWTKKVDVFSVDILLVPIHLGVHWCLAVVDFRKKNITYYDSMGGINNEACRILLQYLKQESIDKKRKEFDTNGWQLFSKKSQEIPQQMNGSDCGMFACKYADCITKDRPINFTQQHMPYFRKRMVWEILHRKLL
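Controls: no-enzyme wells low, DMSO-plus-enzyme wells high control. Test system: human recombinant His6-tagged SENP1 catalytic domain enzyme. Reagent: SFCypet-SUMO1-SFYpet FRET protein substrate, 25 nM final. Doses: one dose per compound, 10 µM, 0.5% DMSO. Detection: FRET, CFP and YFP emission. Timing: 50 min reaction at room temperature.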
SENP8 block-2: SENP8 (human) protease inhibition. Q96LD8. recombinant SENP8, Nedd8 substrate fluorescence. hit rate 0.64% among 360,000. inhibition, % at 20 µM. AID 602440; in the data active = inhibition mostly above about 40%, no sharp cut-off; inactive = mostly below about 27%
SENP8 conf: confirmation of human SENP8 protease inhibitors; shares compounds with SENP7 block; hit rate 40% among 6,200; inhibition, % at 12.5 µM; AID 488912; Recombinant SENP8, Z-RLRGG-aminoluciferin luminescence, 60 min;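 active = mean inhibition across replicates above about 50%, limit read from the data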
SENP6 confirm: human SENP6 inhibition, confirmed; hit rate 58% among 6,200; inhibition, % at 12.5 µM; shares compounds with SENP7 block; recombinant SENP6, Z-RLRGG-aminoluciferin luminescence; AID 488915
SENP7 confirm: human SENP7 inhibition, confirmed; shares compounds with SENP7 block; recombinant SENP7, Z-RLRGG-aminoluciferin luminescence, 40 min; inhibition, % at 12.5 µM; hit rate 69% among 6,200
Casp3 select: inhibits human caspase-3 in SENP selectivity test; shares compounds with SENP7 block; purified caspase-3, Z-DEVD-aminoluciferin luminescence, 60 min; inhibition, % at 12.5 µM; hit rate 60% among 6,200;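 active = mean inhibition above about 50%, limit read from the data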;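 also: plate controls were enzyme with DMSO for no effect and wells without caspase-3 for full effect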
SENP luc ctr: interferes with luciferase luminescence in SENP counter-screen; shares compounds with SENP7 block; Pre-incubated SENP8/Z-RLRGG-aminoluciferin, luciferase luminescence interference; inhibition, % at 12.5 µM; hit rate 39% among 6,200; AID 488919;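 active = mean inhibition above about 50% when retested at one dose, limit read from the data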;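 also: plate controls were DMSO wells with completed reaction for no effect and substrate without enzyme for full effect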
* marks the source's active call; other numbers are inactive results. An excerpt weighted towards active compounds, which were near 2.5% of everything screened.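 The calls were made as follows, unless noted: active = mean inhibition above about 50% in the one-dose retest (limit read from the data); inactive = the rest.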

`CC(=O)Nc1ccc(-c2nc3ccccc3c(=O)o2)cc1` gave SENP7 block -19, SENP8 block-1 -28, SENP6 block -29, SENP1 inh 2 and SENP8 block-2 -112.
Cc1c(NC(=O)c2cc(CC(C)C)on2)c(=O)n(-c2ccccc2)n1C was read as SENP7 block 55*, SENP8 block-1 11, SENP6 block 8, SENP1 inh 0, SENP8 block-2 23, SENP8 conf -13, SENP6 confirm -5, SENP7 confirm -10, Casp3 select 3 and SENP luc ctr -3.
For Cc1ccc(N=Nc2c(N)nn(-c3ccccc3)c2N)cc1 the results were SENP7 block 11, SENP8 block-1 -8, SENP6 block 23, SENP1 inh 2 and SENP8 block-2 24.
Screening O=C1c2cc([N+](=O)[O-])ccc2-c2cc(Cl)c(NC(=O)C(F)(F)F)cc21 returned SENP1 inh 2 and SENP8 block-2 6.
`Cc1ccc(NC(=O)NC(=O)CSc2nnc(-c3ccc(Cl)cc3Cl)n2N)c(C)c1` gave SENP7 block 59*, SENP8 block-1 40, SENP6 block 63*, SENP1 inh -1, SENP8 block-2 19, SENP8 conf 56*, SENP6 confirm 56*, SENP7 confirm 83*, Casp3 select 32 and SENP luc ctr 72*.
Screening Cc1ccc(SC/C(O)=C(\C#N)c2nc3ccccc3s2)cc1 returned SENP7 block 0, SENP8 block-1 25, SENP6 block 71*, SENP1 inh -1, SENP8 block-2 29, SENP8 conf 6, SENP6 confirm 22, SENP7 confirm 13, Casp3 select 16 and SENP luc ctr 8.
For O=C1c2cc(S(=O)(=O)NCCO)ccc2-c2ccc(S(=O)(=O)NCCO)cc21 the results were SENP7 block 5, SENP8 block-1 6, SENP6 block 3, SENP1 inh 5 and SENP8 block-2 6.
For COc1ccccc1/C=C1\SC(=S)N(CCC(=O)Nc2ccc(C(=O)O)c(O)c2)C1=O the results were SENP7 block 8, SENP8 block-1 64*, SENP6 block 72*, SENP1 inh -8, SENP8 block-2 20, SENP8 conf 77*, SENP6 confirm 76*, SENP7 confirm 79*, Casp3 select 15 and SENP luc ctr 81*.
CC1=C(SCc2ccccc2)C(=O)c2ccccc2C1=O was read as SENP1 inh 6 and SENP8 block-2 40.
N/C(=N\OC(=O)c1cccc([N+](=O)[O-])c1)c1ccccn1 was read as SENP7 block 61*, SENP8 block-1 37, SENP6 block 50*, SENP1 inh 2, SENP8 block-2 13, SENP8 conf 35, SENP6 confirm 46, SENP7 confirm 75*, Casp3 select 80* and SENP luc ctr 50.
For COc1ccc(Nc2nc3ccccc3s2)cc1 the results were SENP7 block 69*, SENP8 block-1 62*, SENP6 block 75*, SENP1 inh -1, SENP8 block-2 5, SENP8 conf 66*, SENP6 confirm 66*, SENP7 confirm 89*, Casp3 select 50* and SENP luc ctr 18.
For Cc1cccc(C)c1-n1nnnc1C1(C)CCC(=O)N1CCCN1CCOCC1 (stereo not given) the results were SENP1 inh 0 and SENP8 block-2 1.
`O=c1[nH]c(=O)c2cc([N+](=O)[O-])cc([N+](=O)[O-])c2[nH]1` gave SENP7 block 9, SENP8 block-1 3, SENP6 block 25, SENP1 inh 0 and SENP8 block-2 38.
`CCC(=O)c1ccc(OC(=O)c2cccs2)cc1` gave SENP7 block -4, SENP8 block-1 -46, SENP6 block -59, SENP1 inh 5 and SENP8 block-2 19.
Screening O=C(c1cc2c(ccc3ccccc32)o1)N1CCCCC1 returned SENP7 block 91*, SENP8 block-1 84*, SENP6 block 93*, SENP1 inh 3, SENP8 block-2 8, SENP8 conf 90*, SENP6 confirm 90*, SENP7 confirm 99*, Casp3 select 86* and SENP luc ctr 89*.
`O=C(Cc1ccccc1F)Nc1ccc(SC(F)F)cc1` gave SENP7 block 43, SENP8 block-1 26, SENP6 block 61*, SENP1 inh 1, SENP8 block-2 19, SENP8 conf 5, SENP6 confirm 2, SENP7 confirm 53*, Casp3 select 18 and SENP luc ctr 28.
`O=C(Nc1ccccc1F)c1ccc(CSc2ncccn2)cc1` gave SENP7 block 88*, SENP8 block-1 83*, SENP6 block 87*, SENP1 inh 2, SENP8 block-2 6, SENP8 conf 86*, SENP6 confirm 86*, SENP7 confirm 96*, Casp3 select 90* and SENP luc ctr 88*.
Screening COc1ccc(S(=O)(=O)Nc2cc3c4c(c2)C(C)C(=O)N4CCC3)cc1OC (stereo not given) returned SENP7 block -6, SENP8 block-1 -5, SENP6 block -15, SENP1 inh 13 and SENP8 block-2 18.
For O=C(Nc1ccc(-c2nc3ccccc3s2)c(OC(=O)c2ccccc2)c1)c1ccccc1 the results were SENP7 block 65*, SENP8 block-1 5, SENP6 block 6, SENP1 inh 2, SENP8 block-2 16, SENP8 conf 5, SENP6 confirm 2, SENP7 confirm -6, Casp3 select -4 and SENP luc ctr -12.
For O=C(Nc1nc(-c2ccco2)c(-c2ccco2)s1)c1cnccn1 the results were SENP7 block -21, SENP8 block-1 -10 and SENP6 block -115.
`Cn1sc(NC(=O)c2cccc(Cl)c2)nc1=O` gave SENP7 block 70*, SENP8 block-1 65*, SENP6 block 69*, SENP1 inh 3, SENP8 block-2 9, SENP8 conf 11, SENP6 confirm 72*, SENP7 confirm 92*, Casp3 select 82* and SENP luc ctr 72*.
O=C(CCc1ccccc1)Nc1ccc2c(c1)OCO2 was read as SENP7 block 5, SENP8 block-1 -1, SENP6 block 11, SENP1 inh -1 and SENP8 block-2 7.
